Calls of active or inactive are those of the source. No cut-off for these calls is given here.

One data set concerns Lewis lung carcinoma. As to the kind of experiment: Antitumor activity against mouse LL2 cells allografted in C57Bl/6 mouse assessed as reduction tumor growth at 50 mg/kg, ip administered on day 10 post implantation measured after 17 days. The following applies: time 7.0 day. Format: functional, organism-based. The procedure, abridged:
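LL/2 cells (1×10^6, in DMEM) were injected s.c. into the right flank of 6-week-old C57Bl/6 mice on day 0. Dosing was 50 mg/kg i.p. twice daily, starting on day 1, 7 or 10 and continuing to day 17; controls received carrier. 6 mice per treated group. Tumors were measured every 2–3 days.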

In data set [1] the target is Mitogen-activated protein kinase kinase kinase kinase 2 (Homo sapiens, UniProt Q12851). As to the kind of experiment: Inhibition of GCK in human HeLa cells lysate pre incubated for 15 mins followed by ADP acyl phosphate probe addition and measured after 10 mins by LC-MS/MS analysis. It is filed as subcellular.
Sequence of Mitogen-activated protein kinase kinase kinase kinase 2 (Q12851 whole entry): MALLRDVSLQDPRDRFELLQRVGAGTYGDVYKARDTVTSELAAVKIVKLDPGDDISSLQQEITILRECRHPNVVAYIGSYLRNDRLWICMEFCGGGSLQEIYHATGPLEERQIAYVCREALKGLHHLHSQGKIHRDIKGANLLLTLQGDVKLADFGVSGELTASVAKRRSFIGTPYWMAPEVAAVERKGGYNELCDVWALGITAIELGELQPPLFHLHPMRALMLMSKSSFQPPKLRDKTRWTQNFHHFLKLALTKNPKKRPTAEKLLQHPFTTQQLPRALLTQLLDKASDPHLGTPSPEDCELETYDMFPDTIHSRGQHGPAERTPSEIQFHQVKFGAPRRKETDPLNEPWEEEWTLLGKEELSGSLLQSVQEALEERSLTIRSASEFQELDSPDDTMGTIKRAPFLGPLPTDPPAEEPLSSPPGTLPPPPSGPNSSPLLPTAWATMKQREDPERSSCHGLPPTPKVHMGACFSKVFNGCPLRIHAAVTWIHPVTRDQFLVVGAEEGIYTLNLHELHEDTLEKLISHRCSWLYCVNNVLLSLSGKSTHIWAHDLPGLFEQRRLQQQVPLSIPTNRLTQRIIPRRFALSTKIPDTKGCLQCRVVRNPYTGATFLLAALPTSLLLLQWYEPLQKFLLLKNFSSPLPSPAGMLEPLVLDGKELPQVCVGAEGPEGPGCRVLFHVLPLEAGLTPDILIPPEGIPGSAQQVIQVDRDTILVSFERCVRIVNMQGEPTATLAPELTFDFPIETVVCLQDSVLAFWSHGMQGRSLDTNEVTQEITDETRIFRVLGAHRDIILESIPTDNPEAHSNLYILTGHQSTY
For data set [2], the target named is Mitogen-activated protein kinase kinase kinase 11 (Homo sapiens, UniProt Q16584). Put plainly: Inhibition of MLK3 in human HeLa cells lysate pre incubated for 15 mins followed by ATP acyl phosphate probe addition and measured after 10 mins by LC-MS/MS analysis. It is filed as subcellular.
Sequence of Mitogen-activated protein kinase kinase kinase 11 (Q16584 whole entry): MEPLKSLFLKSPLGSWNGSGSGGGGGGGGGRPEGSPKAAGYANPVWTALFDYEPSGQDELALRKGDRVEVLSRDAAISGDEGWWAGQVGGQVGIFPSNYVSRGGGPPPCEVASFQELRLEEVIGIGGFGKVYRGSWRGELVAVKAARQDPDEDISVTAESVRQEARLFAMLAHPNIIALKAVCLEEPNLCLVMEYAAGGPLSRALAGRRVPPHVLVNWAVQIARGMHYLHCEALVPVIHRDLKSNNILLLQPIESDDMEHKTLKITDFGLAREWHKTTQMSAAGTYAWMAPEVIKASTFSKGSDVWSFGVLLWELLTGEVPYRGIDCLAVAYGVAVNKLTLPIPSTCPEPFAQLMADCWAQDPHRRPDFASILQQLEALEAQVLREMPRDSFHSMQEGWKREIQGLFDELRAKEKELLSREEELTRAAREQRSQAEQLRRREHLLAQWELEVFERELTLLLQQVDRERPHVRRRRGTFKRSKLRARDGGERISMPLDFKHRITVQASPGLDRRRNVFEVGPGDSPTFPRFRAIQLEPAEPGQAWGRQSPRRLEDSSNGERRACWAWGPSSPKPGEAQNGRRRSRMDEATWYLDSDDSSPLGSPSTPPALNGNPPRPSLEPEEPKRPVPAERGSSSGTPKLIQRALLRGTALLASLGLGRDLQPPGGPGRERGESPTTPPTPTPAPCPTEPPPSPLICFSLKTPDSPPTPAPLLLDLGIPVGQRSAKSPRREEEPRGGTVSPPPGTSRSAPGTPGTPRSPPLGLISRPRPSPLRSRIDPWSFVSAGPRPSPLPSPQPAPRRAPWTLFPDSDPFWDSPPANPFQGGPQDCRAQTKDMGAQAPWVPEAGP
The target of a further data set is Ephrin type-A receptor 2 (Homo sapiens, UniProt P29317). Put plainly: Inhibition of EphA2 in human HeLa cells lysate at 10 uM pre incubated for 15 mins followed by ATP acyl phosphate probe addition and measured after 10 mins by LC-MS/MS analysis relative to control. It is filed as subcellular. The following applies: time 25.0 min.
The target in data set [3] is Serine/threonine-protein kinase Aurora (Homo sapiens, UniProt Q96GD4+Q9UQB9+O14965). Put plainly: Inhibition of AurA/AurB/AurC in human HeLa cells lysate at 2 uM pre incubated for 15 mins followed by ATP acyl phosphate probe addition and measured after 10 mins by LC-MS/MS analysis relative to control. Format: subcellular. The following applies: time 25.0 min. In outline:
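KiNativ-type profiling in HeLa lysate (5 mg/mL total protein). Lysate preincubated 15 min with inhibitor at 50, 10, 2, 0.8 or 0 μM, then ATP or ADP acylphosphate probe added (5 μM final) for 10 min. Reaction stopped with urea and analysed by targeted MS, using up to four fragment ions per kinase peptide-probe conjugate. % inhibition calculated against untreated lysate. Duplicate reactions.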

The target in data set [4] is T1, Mitogen-activated protein kinase 14 (Homo sapiens, UniProt Q16539). As to the kind of experiment: Inhibition of P38alpha interaction site in human HeLa cells lysate at 50 uM pre incubated for 15 mins followed by ATP acyl phosphate probe addition and measured after 10 mins by LC-MS/MS analysis relative to control. Format: subcellular. The following applies: time 25.0 min.
T1 sequence (Q16539 whole entry): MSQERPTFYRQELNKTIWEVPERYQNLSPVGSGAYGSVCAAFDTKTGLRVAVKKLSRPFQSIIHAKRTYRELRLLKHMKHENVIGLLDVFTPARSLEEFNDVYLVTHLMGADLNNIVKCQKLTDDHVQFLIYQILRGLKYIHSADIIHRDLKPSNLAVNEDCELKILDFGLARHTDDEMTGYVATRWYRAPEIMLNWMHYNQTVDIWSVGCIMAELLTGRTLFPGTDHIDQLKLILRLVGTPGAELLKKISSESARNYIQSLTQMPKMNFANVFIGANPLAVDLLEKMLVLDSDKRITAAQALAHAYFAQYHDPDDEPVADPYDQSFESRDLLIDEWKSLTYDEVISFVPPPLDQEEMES

Data set [5] has as its target Dual specificity mitogen-activated protein kinase kinase 1 (Homo sapiens, UniProt Q02750). Put plainly: Inhibition of MAP2K1 in human HeLa cells lysate pre incubated for 15 mins followed by ATP acyl phosphate probe addition and measured after 10 mins by LC-MS/MS analysis. It is filed as subcellular.
Data set [6] can be described thus: Volume of distribution at steady state in Sprague-Dawley rat at 1 mg/kg, iv measured up to 8 hrs by LC-MS/MS analysis. Format: ADME, organism-based. The following applies: in vivo, read-out: Vdss.
The target in data set [7] is T1, Mitogen-activated protein kinase 14. Put plainly: Inhibition of P38alpha interaction site in human HeLa cells lysate at 10 uM pre incubated for 15 mins followed by ATP acyl phosphate probe addition and measured after 10 mins by LC-MS/MS analysis relative to control. It is filed as subcellular. The following applies: time 25.0 min.
Data set [8] has as its target Cyclin-dependent kinase 2 (Homo sapiens, UniProt P24941). Put plainly: Inhibition of CDK2 K1 site in human HeLa cells lysate at 2 uM pre incubated for 15 mins followed by ATP acyl phosphate probe addition and measured after 10 mins by LC-MS/MS analysis relative to control. It is filed as subcellular. The following applies: time 25.0 min. The procedure, abridged:
(§1)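 KiNativ profiling in HeLa lysate (5 mg/mL total protein). Lysate incubated 15 min with inhibitor at 50, 10, 2, 0.8 or 0 μM. ATP or ADP acylphosphate probe then added (5 μM final) and reacted 10 min. Reaction stopped with urea and analysed by targeted MS, using up to four fragment ions per kinase peptide-probe conjugate. % inhibition taken against untreated lysate. Run in duplicate.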

For the next data set, the target named is Activated CDC42 kinase 1 (Homo sapiens, UniProt Q07912). As to the kind of experiment: Inhibition of ACK1 in human HeLa cells lysate at 2 uM pre incubated for 15 mins followed by ADP acyl phosphate probe addition and measured after 10 mins by LC-MS/MS analysis relative to control. Format: subcellular. The following applies: time 25.0 min. The procedure, abridged:
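HeLa cell lysates (5 mg/mL total protein) were preincubated with inhibitor at 0, 0.8, 2, 10 or 50 μM for 15 min. ATP or ADP acylphosphate probe was then added (5 μM final) for 10 min, and reactions were stopped with urea. Up to four fragment ions per kinase probe-peptide were quantified by targeted MS. % inhibition was taken relative to untreated lysate. Run in duplicate.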

The target of data set [9] is Serine/threonine-protein kinase MRCK beta (Homo sapiens, UniProt Q9Y5S2). As to the kind of experiment: Inhibition of MRCKB in human HeLa cells lysate pre incubated for 15 mins followed by ATP acyl phosphate probe addition and measured after 10 mins by LC-MS/MS analysis. It is filed as subcellular.
Sequence of Serine/threonine-protein kinase MRCK beta (Q9Y5S2 whole entry): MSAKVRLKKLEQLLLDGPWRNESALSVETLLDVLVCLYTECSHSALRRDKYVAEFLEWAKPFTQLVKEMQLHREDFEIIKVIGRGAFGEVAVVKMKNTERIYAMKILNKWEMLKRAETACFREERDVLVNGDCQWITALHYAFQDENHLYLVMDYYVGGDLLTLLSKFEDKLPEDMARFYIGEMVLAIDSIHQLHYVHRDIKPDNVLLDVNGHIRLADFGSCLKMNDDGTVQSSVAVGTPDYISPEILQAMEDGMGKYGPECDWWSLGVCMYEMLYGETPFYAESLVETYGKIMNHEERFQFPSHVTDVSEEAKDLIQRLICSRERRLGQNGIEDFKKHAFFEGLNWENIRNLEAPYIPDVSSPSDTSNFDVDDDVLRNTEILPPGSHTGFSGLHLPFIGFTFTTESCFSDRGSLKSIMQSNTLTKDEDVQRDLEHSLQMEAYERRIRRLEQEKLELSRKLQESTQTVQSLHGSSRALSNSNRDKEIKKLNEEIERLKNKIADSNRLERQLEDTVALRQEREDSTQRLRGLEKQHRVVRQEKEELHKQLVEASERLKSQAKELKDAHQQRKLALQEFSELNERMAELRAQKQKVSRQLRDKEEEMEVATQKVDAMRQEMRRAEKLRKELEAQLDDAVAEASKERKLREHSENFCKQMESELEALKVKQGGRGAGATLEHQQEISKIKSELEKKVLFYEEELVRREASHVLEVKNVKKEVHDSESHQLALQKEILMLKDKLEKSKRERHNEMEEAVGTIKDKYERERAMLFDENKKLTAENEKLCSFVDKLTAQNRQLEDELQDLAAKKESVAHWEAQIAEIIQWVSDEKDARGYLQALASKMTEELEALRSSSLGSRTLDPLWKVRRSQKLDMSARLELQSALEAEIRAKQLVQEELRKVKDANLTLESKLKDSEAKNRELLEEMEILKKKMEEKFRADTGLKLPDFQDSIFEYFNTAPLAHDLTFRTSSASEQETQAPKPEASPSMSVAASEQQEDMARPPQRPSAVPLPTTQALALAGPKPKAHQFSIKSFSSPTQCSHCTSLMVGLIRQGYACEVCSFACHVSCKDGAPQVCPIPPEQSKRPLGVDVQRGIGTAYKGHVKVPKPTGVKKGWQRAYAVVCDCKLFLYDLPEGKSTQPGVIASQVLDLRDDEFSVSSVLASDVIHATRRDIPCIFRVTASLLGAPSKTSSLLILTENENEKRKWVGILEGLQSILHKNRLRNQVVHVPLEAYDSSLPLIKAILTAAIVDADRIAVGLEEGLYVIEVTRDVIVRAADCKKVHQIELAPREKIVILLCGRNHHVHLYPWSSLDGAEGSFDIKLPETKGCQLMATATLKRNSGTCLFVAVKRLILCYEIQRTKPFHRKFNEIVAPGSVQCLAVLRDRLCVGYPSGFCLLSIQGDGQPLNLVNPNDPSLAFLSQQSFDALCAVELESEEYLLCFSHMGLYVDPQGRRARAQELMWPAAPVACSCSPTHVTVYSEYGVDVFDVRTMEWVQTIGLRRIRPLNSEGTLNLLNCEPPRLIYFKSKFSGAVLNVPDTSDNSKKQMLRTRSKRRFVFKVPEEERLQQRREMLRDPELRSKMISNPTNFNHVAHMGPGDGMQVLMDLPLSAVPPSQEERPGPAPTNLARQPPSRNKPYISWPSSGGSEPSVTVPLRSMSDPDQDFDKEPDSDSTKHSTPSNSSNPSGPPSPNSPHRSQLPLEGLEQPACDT
A further data set has as its system HeLa. Put plainly: Antiproliferative activity against human HeLa cells assessed as reduction in cell viability at 5 uM after 48 hrs by MTT assay. It is filed as functional, cell-based. The procedure, abridged:
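HeLa cells were infected with empty adenovirus or adenovirus encoding dominant-negative BMK1(AEF). After 24 hr they were treated with or without 5 μM drug for 48 hr and read by MTT. % growth inhibition = (1 − MTT of group / MTT of Ad-EV-only cells) × 100. n = 3.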

A further data set deals with Focal adhesion kinase 1 (Homo sapiens, UniProt Q05397). As to the kind of experiment: Inhibition of FAK in human HeLa cells lysate pre incubated for 15 mins followed by ADP acyl phosphate probe addition and measured after 10 mins by LC-MS/MS analysis. Format: subcellular.
A short description of data set [10]: Inhibition of PCTAIRE2/ICK in human HeLa cells lysate at 2 uM pre incubated for 15 mins followed by ADP acyl phosphate probe addition and measured after 10 mins by LC-MS/MS analysis relative to control. The following applies: 25 min, condition cancer.
A short description of data set [11]: Clearance in Sprague-Dawley rat at 2 mg/kg, po measured up to 8 hrs by LC-MS/MS analysis. It is filed as ADME, organism-based. The following applies: in vivo. The procedure, abridged:
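Sprague-Dawley rats given one intravenous dose or one oral dose of 2 mg/kg. Plasma drug concentrations were followed over time, with samples taken out to 8 hr after dosing. PK parameters (clearance, volume of distribution, half-life, oral bioavailability, Cmax) were calculated from these concentration–time data.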

Data set [12] deals with T1, Mitogen-activated protein kinase 14. As to the kind of experiment: Inhibition of p38a in human HeLa cells lysate at 2 uM pre incubated for 15 mins followed by ATP acyl phosphate probe addition and measured after 10 mins by LC-MS/MS analysis relative to control. Format: subcellular. The following applies: time 25.0 min.
Data set [13] can be described thus: Inhibition of PKD1/2 in human HeLa cells lysate pre incubated for 15 mins followed by ATP acyl phosphate probe addition and measured after 10 mins by LC-MS/MS analysis. It is filed as subcellular.
Data set [14] addresses Cyclin-dependent kinase 8/19 (Homo sapiens, UniProt P49336+Q9BWU1). Put plainly: Inhibition of CDK8/CDK11 in human HeLa cells lysate pre incubated for 15 mins followed by ATP acyl phosphate probe addition and measured after 10 mins by LC-MS/MS analysis. It is filed as subcellular. In outline:
as §1

Data set [15] in a line: Inhibition of MST4/YSK1 in human HeLa cells lysate at 50 uM pre incubated for 15 mins followed by ATP acyl phosphate probe addition and measured after 10 mins by LC-MS/MS analysis relative to control. The following applies: 25 min, condition cancer.
Data set [16] concerns the target Dual specificity mitogen-activated protein kinase kinase 7 (Homo sapiens, UniProt O14733). As to the kind of experiment: Inhibition of MAP2K7 in human HeLa cells lysate pre incubated for 15 mins followed by ADP acyl phosphate probe addition and measured after 10 mins by LC-MS/MS analysis. It is filed as subcellular.

Sequence of Serine/threonine-protein kinase Aurora (O14965 whole entry, looked up, the tested form may be a part): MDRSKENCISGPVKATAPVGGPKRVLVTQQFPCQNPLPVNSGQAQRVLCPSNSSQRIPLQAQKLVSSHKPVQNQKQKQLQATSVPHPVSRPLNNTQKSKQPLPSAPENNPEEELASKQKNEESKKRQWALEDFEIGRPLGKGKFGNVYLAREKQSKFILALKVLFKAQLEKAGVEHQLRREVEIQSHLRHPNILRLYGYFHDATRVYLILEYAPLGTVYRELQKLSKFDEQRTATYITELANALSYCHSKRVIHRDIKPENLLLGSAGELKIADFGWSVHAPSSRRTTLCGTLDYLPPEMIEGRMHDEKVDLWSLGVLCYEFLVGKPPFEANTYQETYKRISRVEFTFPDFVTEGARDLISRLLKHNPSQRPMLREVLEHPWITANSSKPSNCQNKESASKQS
Sequence of Serine/threonine-protein kinase Aurora (Q96GD4 whole entry, looked up, the tested form may be a part): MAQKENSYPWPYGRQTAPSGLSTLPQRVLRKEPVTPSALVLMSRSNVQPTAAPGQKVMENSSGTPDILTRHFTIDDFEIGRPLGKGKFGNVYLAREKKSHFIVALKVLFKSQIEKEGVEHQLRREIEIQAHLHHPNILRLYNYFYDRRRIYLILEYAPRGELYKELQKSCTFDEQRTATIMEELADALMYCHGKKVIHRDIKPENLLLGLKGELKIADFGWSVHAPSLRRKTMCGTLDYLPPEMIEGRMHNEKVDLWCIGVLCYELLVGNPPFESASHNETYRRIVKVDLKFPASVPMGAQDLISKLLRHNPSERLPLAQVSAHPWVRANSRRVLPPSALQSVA
Sequence of Serine/threonine-protein kinase Aurora (Q9UQB9 whole entry, looked up, the tested form may be a part): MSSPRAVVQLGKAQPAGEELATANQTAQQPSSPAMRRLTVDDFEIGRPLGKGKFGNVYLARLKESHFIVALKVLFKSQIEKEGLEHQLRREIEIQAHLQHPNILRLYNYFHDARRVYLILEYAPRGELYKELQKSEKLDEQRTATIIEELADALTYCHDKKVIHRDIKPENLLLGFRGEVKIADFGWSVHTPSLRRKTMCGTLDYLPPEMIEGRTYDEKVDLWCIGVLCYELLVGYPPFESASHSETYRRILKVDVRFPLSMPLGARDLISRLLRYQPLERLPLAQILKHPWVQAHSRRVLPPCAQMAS

For the compound `CCOc1cc(N2CCC(O)CC2)ccc1Nc1ncc2c(n1)N(C)c1ccccc1C(=O)N2C`, the outcome in the data set on Lewis lung carcinoma and in the data set with HeLa was Active. For the same compound, the IC50 in [1] is greater than 50 µM; in data set [2], greater than 50 µM; in data set [5] it was greater than 50 µM; in data set [9], greater than 50 µM; against Focal adhesion kinase 1, 39 µM; in data set [13] it was greater than 50 µM. Further, the IC50 in data set [14] and in data set [16] was greater than 50 µM throughout. In addition, the inhibition was -3.9% against Ephrin type-A receptor 2; -5.8% in [3]; -2.5% in data set [4]; 17.4% in [7]; -2.9% in data set [8]; 24.4% against Activated CDC42 kinase 1. The inhibition in [12] is 3.8%. Moreover, the Vd in data set [6] is 3.4 L/kg. The inhibition at 2 µM in [10] worked out at 1.2%. The CL/F in [11] was determined as 26 mL/min/kg. The inhibition at 50 µM in [15] was -6.1%.

The values above are taken from ChEMBL document CHEMBL5661979, “Pharmacological inhibition of BMK1 suppresses tumor growth through promyelocytic leukemia protein” (Cancer Cell, 2010).
